Measured values taken from ChEMBL document CHEMBL4270599, “Synthesis of a 3'-C-ethynyl-β-d-ribofuranose purine nucleoside library: Discovery of C7-deazapurine analogs as potent antiproliferative nucleosides” (Eur J Med Chem, 2018).

How the values were obtained:
HOP-62 [1] = assay: Cytotoxicity against human HOP62 cells after 48 hrs by SRB assay; type: functional; conditions: HOP-62, 48 h
UACC-62 = assay: Cytotoxicity against human UACC62 cells after 48 hrs by SRB assay; type: functional; conditions: UACC-62, 48 h
OVCAR-4 [2] = assay: Cytotoxicity against human OVCAR4 cells after 48 hrs by SRB assay; type: functional; conditions: OVCAR-4, 48 h
PC-3 = assay: Cytotoxicity against human PC3 cells after 48 hrs by SRB assay; type: functional; conditions: PC-3, 48 h; for CC50: read-out: pLC50 (the source's name) (converted)
MCF7 [3] = assay: Cytotoxicity against human MCF7 cells after 48 hrs by SRB assay; type: functional; conditions: MCF7, 48 h
SR [4] = assay: Growth inhibition of human SR cells assessed as cell growth at 10^-8 M incubated for 48 hrs by sulforhodamine B assay relative to control; type: functional; conditions: read-out: Activity
A549 = assay: Growth inhibition of human A549/ATCC cells assessed as cell growth at 10^-8 M incubated for 48 hrs by sulforhodamine B assay relative to control; type: functional; conditions: A549, 48 h, read-out: Activity
EKVX = assay: Growth inhibition of human EKVX cells assessed as cell growth at 10^-8 M incubated for 48 hrs by sulforhodamine B assay relative to control; type: functional; conditions: read-out: Activity
HOP-62 [5] = assay: Growth inhibition of human HOP62 cells assessed as cell growth at 10^-8 M incubated for 48 hrs by sulforhodamine B assay relative to control; type: functional; conditions: HOP-62, 48 h, read-out: Activity
NCI-H23 [6] = assay: Growth inhibition of human NCI-H23 cells assessed as cell growth at 10^-8 M incubated for 48 hrs by sulforhodamine B assay relative to control; type: functional; conditions: NCI-H23, 48 h, read-out: Activity
SF-268 = assay: Growth inhibition of human SF268 cells assessed as cell growth at 10^-8 M incubated for 48 hrs by sulforhodamine B assay relative to control; type: functional; conditions: SF-268, 48 h, read-out: Activity
SK-MEL-5 = assay: Growth inhibition of human SK-MEL-5 cells assessed as cell growth at 10^-8 M incubated for 48 hrs by sulforhodamine B assay relative to control; type: functional; conditions: SK-MEL-5, 48 h, read-out: Activity
IGROV-1 = assay: Growth inhibition of human IGROV1 cells assessed as cell growth at 10^-8 M incubated for 48 hrs by sulforhodamine B assay relative to control; type: functional; conditions: IGROV-1, 48 h, read-out: Activity
786-0 = assay: Growth inhibition of human 786-0 cells assessed as cell growth at 10^-8 M incubated for 48 hrs by sulforhodamine B assay relative to control; type: functional; conditions: 786-0, 48 h, read-out: Activity
MCF7 [7] = assay: Growth inhibition of human MCF7 cells assessed as cell growth at 10^-8 M incubated for 48 hrs by sulforhodamine B assay relative to control; type: functional; conditions: MCF7, 48 h, read-out: Activity
MDA-MB-231 = assay: Growth inhibition of human MDA-MB-231 cells assessed as cell growth at 10^-8 M incubated for 48 hrs by sulforhodamine B assay relative to control; type: functional; conditions: MDA-MB-231, 48 h, read-out: Activity
CCRF-CEM [8] = assay: Growth inhibition of human CCRF-CEM cells assessed as cell growth at 10^-7 M incubated for 48 hrs by sulforhodamine B assay relative to control; type: functional; conditions: read-out: Activity
NCI-H23 [9] = assay: Growth inhibition of human NCI-H23 cells assessed as cell growth at 10^-7 M incubated for 48 hrs by sulforhodamine B assay relative to control; type: functional; conditions: NCI-H23, 48 h, read-out: Activity
SF-539 = assay: Growth inhibition of human SF539 cells assessed as cell growth at 10^-7 M incubated for 48 hrs by sulforhodamine B assay relative to control; type: functional; conditions: SF-539, 48 h, read-out: Activity
Malme-3M = assay: Growth inhibition of human MALME-3M cells assessed as cell growth at 10^-7 M incubated for 48 hrs by sulforhodamine B assay relative to control; type: functional; conditions: read-out: Activity
ACHN = assay: Growth inhibition of human ACHN cells assessed as cell growth at 10^-7 M incubated for 48 hrs by sulforhodamine B assay relative to control; type: functional; conditions: read-out: Activity
DU-145 [10] = assay: Growth inhibition of human DU145 cells assessed as cell growth at 10^-7 M incubated for 48 hrs by sulforhodamine B assay relative to control; type: functional; conditions: DU-145, 48 h, read-out: Activity
MCF7 [11] = assay: Growth inhibition of human MCF7 cells assessed as cell growth at 10^-7 M incubated for 48 hrs by sulforhodamine B assay relative to control; type: functional; conditions: MCF7, 48 h, read-out: Activity
SR [12] = assay: Growth inhibition of human SR cells assessed as cell growth at 10^-6 M incubated for 48 hrs by sulforhodamine B assay relative to control; type: functional; conditions: read-out: Activity
OVCAR-4 [13] = assay: Growth inhibition of human OVCAR4 cells assessed as cell growth at 10^-6 M incubated for 48 hrs by sulforhodamine B assay relative to control; type: functional; conditions: OVCAR-4, 48 h, read-out: Activity
NCI/ADR-RES = assay: Growth inhibition of human NCI/ADR-RES cells assessed as cell growth at 10^-6 M incubated for 48 hrs by sulforhodamine B assay relative to control; type: functional; conditions: read-out: Activity
CCRF-CEM [14] = assay: Growth inhibition of human CCRF-CEM cells assessed as cell growth at 10^-5 M incubated for 48 hrs by sulforhodamine B assay relative to control; type: functional; conditions: read-out: Activity
KM12 = assay: Growth inhibition of human KM12 cells assessed as cell growth at 10^-5 M incubated for 48 hrs by sulforhodamine B assay relative to control; type: functional; conditions: KM12, 48 h, read-out: Activity
SNB-19 = assay: Growth inhibition of human SNB19 cells assessed as cell growth at 10^-5 M incubated for 48 hrs by sulforhodamine B assay relative to control; type: functional; conditions: SNB-19, 48 h, read-out: Activity
OVCAR-5 = assay: Growth inhibition of human OVCAR5 cells assessed as cell growth at 10^-5 M incubated for 48 hrs by sulforhodamine B assay relative to control; type: functional; conditions: OVCAR-5, 48 h, read-out: Activity
DU-145 [15] = assay: Growth inhibition of human DU145 cells assessed as cell growth at 10^-5 M incubated for 48 hrs by sulforhodamine B assay relative to control; type: functional; conditions: DU-145, 48 h, read-out: Activity
DU-145 [16] = assay: Growth inhibition of human DU145 cells assessed as cell growth at 10^-4 M incubated for 48 hrs by sulforhodamine B assay relative to control; type: functional; conditions: DU-145, 48 h, read-out: Activity
[17] = Antiproliferative activity against HMVEC-d cells after 4 days by Coulter counter method; type: cell-based; conditions: Homo sapiens, 96 h
Summary of the method: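 Primary HUVEC, primary HMVEC-d and the HMEC-1 line seeded at 20,000 cells/well in gelatin-coated plates in EC growth medium (EGM2). After overnight incubation, 5-fold compound dilutions added. Cells proliferated four days with compound, then trypsinized and counted by Coulter counter to derive IC₅₀.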

[18] = read-out: LC50 (the source's name)
[19] = read-out: pLC50 (the source's name) (converted)

C#C[C@@]1(O)[C@@H](CO)O[C@@H](n2cc(Br)c3c(N)ncnc32)[C@@H]1O
GI50 (HOP-62 [1]; read-out: GI50): 0.211 to 0.427 µM | CC50 (HOP-62 [1]; [18]): > 100 µM | TGI (HOP-62 [1]; read-out: TGI): 4.76 to 100 µM | GI50 (UACC-62; read-out: GI50): 0.151 to 0.349 µM | CC50 (UACC-62; [18]): 60 to 74.9 µM | TGI (UACC-62; read-out: TGI): 11.8 to 12.9 µM | GI50 (OVCAR-4 [2]; read-out: GI50): 0.296 to 0.452 µM | CC50 (OVCAR-4 [2]; [18]): > 100 µM | TGI (OVCAR-4 [2]; read-out: TGI): > 100 µM | TGI (OVCAR-4 [2]; read-out: pTGI (converted)): > 100 µM | GI50 (PC-3; read-out: GI50): 0.0477 to 0.167 µM | TGI (PC-3; read-out: TGI): 8.7 to 100 µM | CC50 (PC-3): > 100 µM | GI50 (MCF7 [3]; read-out: GI50): 0.016 to 0.0307 µM | CC50 (MCF7 [3]; [18]): > 100 µM | TGI (MCF7 [3]; read-out: TGI): 1.19 to 1.81 µM | growth at 0.01 µM (SR [4]): 101 to 104% | growth at 0.01 µM (A549): 94 to 99% | growth at 0.01 µM (EKVX): 85% | growth at 0.01 µM (HOP-62 [5]): 92 to 100% | growth at 0.01 µM (NCI-H23 [6]): 90 to 91% | growth at 0.01 µM (SF-268): 83 to 93% | growth at 0.01 µM (SK-MEL-5): 93 to 96% | growth at 0.01 µM (IGROV-1): 81 to 88% | growth at 0.01 µM (786-0): 86 to 91% | growth at 0.01 µM (MCF7 [7]): 60 to 74% | growth at 0.01 µM (MDA-MB-231): 90 to 104% | growth at 0.1 µM (CCRF-CEM [8]): 58 to 83% | growth at 0.1 µM (NCI-H23 [9]): 61 to 70% | growth at 0.1 µM (SF-539): 79 to 91% | growth at 0.1 µM (Malme-3M): 77 to 79% | growth at 0.1 µM (ACHN): 75% | growth at 0.1 µM (DU-145 [10]): 38 to 58% | growth at 0.1 µM (MCF7 [11]): 12 to 25% | growth at 1 µM (SR [12]): 7 to 9% | growth at 1 µM (OVCAR-4 [13]): 19 to 29% | growth at 1 µM (NCI/ADR-RES): 6% | growth at 10 µM (CCRF-CEM [14]): 3 to 5% | growth at 10 µM (KM12): 7 to 12% | growth at 10 µM (SNB-19): 1% | growth at 10 µM (OVCAR-5): 11 to 12% | growth at 10 µM (DU-145 [15]): 7 to 10% | growth at 100 µM (DU-145 [16]): 8 to 10% | IC50 [17]: 0.0019 µM

C#C[C@@]1(O)[C@@H](CO)O[C@@H](n2ccc3c(N)ncnc32)[C@@H]1O
TGI (HOP-62 [1]; read-out: TGI): 7.91 µM | GI50 (HOP-62 [1]; read-out: pGI50 (converted)): 2.04 µM | CC50 (HOP-62 [1]; [19]): > 100 µM | TGI (HOP-62 [1]; read-out: pTGI (converted)): 7.94 µM | TGI (UACC-62; read-out: TGI): 4.48 µM | GI50 (UACC-62; read-out: pGI50 (converted)): 1.78 µM | CC50 (UACC-62; [19]): 19.5 µM | TGI (UACC-62; read-out: pTGI (converted)): 4.47 µM | TGI (OVCAR-4 [2]; read-out: TGI): 7.79 µM | GI50 (OVCAR-4 [2]; read-out: pGI50 (converted)): 1.95 µM | CC50 (OVCAR-4 [2]; [19]): 28.2 µM | TGI (OVCAR-4 [2]; read-out: pTGI (converted)): 7.76 µM | TGI (PC-3; read-out: TGI): 3.54 µM | GI50 (PC-3; read-out: pGI50 (converted)): 0.813 µM | CC50 (PC-3): 33.1 µM | TGI (PC-3; read-out: pTGI (converted)): 3.55 µM | TGI (MCF7 [3]; read-out: TGI): 5.66 µM | GI50 (MCF7 [3]; read-out: pGI50 (converted)): 0.24 µM | CC50 (MCF7 [3]; [19]): 85.1 µM | TGI (MCF7 [3]; read-out: pTGI (converted)): 5.62 µM | growth at 0.01 µM (SR [4]): 101% | growth at 0.01 µM (A549): 100% | growth at 0.01 µM (EKVX): 87% | growth at 0.01 µM (HOP-62 [5]): 87% | growth at 0.01 µM (NCI-H23 [6]): 95% | growth at 0.01 µM (SF-268): 99% | growth at 0.01 µM (SK-MEL-5): 102% | growth at 0.01 µM (IGROV-1): 101% | growth at 0.01 µM (786-0): 91% | growth at 0.01 µM (MCF7 [7]): 83% | growth at 0.01 µM (MDA-MB-231): 104% | growth at 0.1 µM (CCRF-CEM [8]): 101% | growth at 0.1 µM (NCI-H23 [9]): 93% | growth at 0.1 µM (SF-539): 103% | growth at 0.1 µM (Malme-3M): 97% | growth at 0.1 µM (ACHN): 101% | growth at 0.1 µM (DU-145 [10]): 98% | growth at 0.1 µM (MCF7 [11]): 73% | growth at 1 µM (SR [12]): 46% | growth at 1 µM (OVCAR-4 [13]): 75% | growth at 1 µM (NCI/ADR-RES): 45% | growth at 10 µM (CCRF-CEM [14]): 14% | growth at 10 µM (KM12): 2% | growth at 10 µM (SNB-19): -15% | growth at 10 µM (OVCAR-5): -8% | growth at 10 µM (DU-145 [15]): -8% | growth at 100 µM (DU-145 [16]): -48%
